One assay relates to BMEC. The experiment in a line: Antiproliferative activity against bovine BMEC. Format: functional, cell-based. The following applies: Bos taurus. The method in brief: (§1)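 Cells plated, then exposed 24 h after seeding to graded drug concentrations for 24 h. Drug removed, 48 h recovery in drug-free medium, surviving cells stained with sulforhodamine B (OD 564). […] BMEC: primary bovine adrenal cultures in DMEM, 20% FCS, heparin, brain extract.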

Another assay concerns MCF7-DOX. Nature of the assay: Antiproliferative activity against doxorubicin-resistant human MCF7-dx cells. Format: functional, cell-based. The method in brief: as §1
For the next assay, the system named is IGROV-1. Nature of the assay: Antiproliferative activity against human IGROV1 cells. Format: functional, cell-based. Summed up: as §1
Assay [1] relates to NCI-H460. The experiment in a line: Antitumor activity in CD1 mice implanted with NCI-H460 xenografts at 60 mg/kg, po. The format is functional, organism-based. Set-up: dose 60 mg/kg. The following applies: Homo sapiens. Summed up:
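NCI-H460 cells (3.0 × 10⁶ in HBSS) injected sc into right flank of female CD-1 nude mice; groups of eight once tumors reached ~30 mg (day 5). Oral 60 mg/kg twice daily, 5 days/week for 3 weeks; controls got vehicle. Caliper volumes (length × width²/2) twice weekly; toxicity scored as % max body-weight loss; Mann-Whitney U test.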

The subject of assay [2] is A2780. The experiment in a line: Antiproliferative activity against human A2780 cells. Format: functional, cell-based. Summed up: as §1
Assay [3] concerns NCI-H460. The experiment in a line: Antiproliferative activity against human H460 cells. The format is functional, cell-based. Summed up: as §1
In the next assay the test system is HCT-116. The experiment in a line: Antiproliferative activity against human HCT116 cells. Format: functional, cell-based. The method in brief:
as §1

Assay [4] has as its system A2780. The experiment in a line: Antiproliferative activity against doxorubicin-resistant human A2780-dx cells. Format: functional, cell-based. The method in brief:
as §1

For a further assay, the system named is MeWo. The experiment in a line: Antiproliferative activity against human MeWo cells. The format is functional, cell-based. Summed up:
as §1

In a further assay the test system is MCF7. Nature of the assay: Antiproliferative activity against human MCF7 cells. The format is functional, cell-based. The method in brief:
as §1

A further assay concerns HUVEC. The experiment in a line: Antiproliferative activity against human HUVEC. The format is functional, cell-based. Summed up:
as §1

The subject of assay [5] is NCI-H460. Nature of the assay: Cell cycle arrest in NCI-H460 cells by accumulation at S phase cell at 3 nM post 24 hrs treatment and 24 hrs recovery.
Assay [6] deals with NCI-H460. The experiment in a line: Cell cycle arrest in NCI-H460 cells by accumulation at G2/M phase cell at 3 nM post 24 hrs treatment and 48 hrs recovery.
Assay [7] deals with NCI-H460. Nature of the assay: Cell cycle arrest in NCI-H460 cells by accumulation at S phase cell at 3 nM post 24 hrs treatment and 48 hrs recovery.
Assay [8] relates to NCI-H460. Nature of the assay: Cell cycle arrest in NCI-H460 cells by accumulation at G2/M phase cell at 3 nM post 24 hrs treatment.
For assay [9], the system named is NCI-H460. Nature of the assay: Cell cycle arrest in NCI-H460 cells by accumulation at G1/0 phase cell at 3 nM post 24 hrs treatment and 24 hrs recovery. The format is functional, Homo sapiens.
Assay [10] relates to NCI-H460. Nature of the assay: Cell cycle arrest in NCI-H460 cells by accumulation at G1/0 phase cell at 3 nM post 24 hrs treatment. Format: functional, Homo sapiens.
Assay [11] relates to NCI-H460. Nature of the assay: Cell cycle arrest in NCI-H460 cells by accumulation at G2/M phase cell at 3 nM post 24 hrs treatment and 24 hrs recovery.
Assay [12] deals with NCI-H460. The experiment in a line: Cell cycle arrest in NCI-H460 cells by accumulation at G1/0 phase cell at 3 nM post 24 hrs treatment and 48 hrs recovery. The format is functional, Homo sapiens.
In assay [13] the test system is NCI-H460. The experiment in a line: Cell cycle arrest in NCI-H460 cells by accumulation at S phase cell at 3 nM post 24 hrs treatment.

We go through 16 compounds from ChEMBL document CHEMBL1147810, “Novel combretastatin analogues endowed with antitumor activity” (J Med Chem, 2006).

Calls of active or inactive are those of the source. The rule behind the calls is not given here. Some results are limits rather than exact numbers.

As to `COc1cc(/C=C/c2cc(O)c3c(-c4ccccc4)csc3c2)cc(OC)c1OC`, in the assay with BMEC, the IC50 (as a rule, the midpoint of a concentration-inhibition curve) is > 20000 nM.
In the assay with BMEC, `COc1cc(/C=C/c2cc(O)c3cc(C)oc3c2)cc(OC)c1OC` gave an IC50 of 12300 nM. This lies in the double-digit micromolar range.
The same measure, in the same setting: to `COc1cc(/C=C\c2cc(O)c3cc(C)sc3c2)cc(OC)c1OC` belongs 23 nM; to `COc1cc(/C=C/c2cc(O)c3cc(-c4ccccc4)oc3c2)cc(OC)c1OC`, > 20000 nM.
As to `COc1cc(/C=C\c2ccc3cc[nH]c3c2)cc(OC)c1OC`, the IC50 in the assay with BMEC came out at 28 nM.
As to `COc1cc(/C=C/c2ccc3cc[nH]c3c2)cc(OC)c1OC`, in the assay with BMEC, the IC50 worked out at 1900 nM.
On to `COc1cc(/C=C\c2cc(O)c3cc(-c4ccccc4)sc3c2)cc(OC)c1OC`, for which, in the assay with BMEC, the IC50 came to 23000 nM.
Still for that read-out and setting: the same measure for `COc1cc(/C=C\c2cc(OC)c3ccoc3c2)cc(OC)c1OC`: 7500 nM.
As for `COc1cc(/C=C\c2cc(OP(=O)(O)O)c3ccsc3c2)cc(OC)c1OC`, the IC50 was 487 nM in the assay with MCF7-DOX; 1610 nM in the assay with IGROV-1; 640 nM in the assay on BMEC; 500 nM in the assay on A2780 [2]; 620 nM with NCI-H460 [3]; 3000 nM in the assay on HCT-116. Further, the IC50 came to 750 nM with A2780 [4], 830 nM in the assay with MeWo, 639 nM in the assay with MCF7 and 83 nM in the assay with HUVEC. In addition, in the assay on NCI-H460 [1], the result was Active.
With `COc1cc(/C=C\c2cc(O)c3cc(-c4ccccc4)oc3c2)cc(OC)c1OC`, the IC50 in the assay with BMEC is > 2000 nM.
The same measure, in the same setting: to `COc1cc(/C=C\c2cc(O)c3c(-c4ccccc4)csc3c2)cc(OC)c1OC` belongs > 2000 nM.
With `COc1ccc(/C=C\c2cc(OC)c(OC)c(OC)c2)cc1O` [COMBRETASTATIN A4], the half-maximal inhibitory concentration (IC50) was determined as 2.3 nM in the assay with MCF7-DOX; 10.3 nM in the assay on IGROV-1; 2.19 nM with A2780 [2]; 1.9 nM with HCT-116; 1.66 nM with A2780 [4]; 4 nM in the assay with MeWo. For the same compound, the IC50 was found to be 2 nM in the assay on MCF7 and 1.5 nM in the assay with HUVEC. Moreover, the Activity in the assay on NCI-H460 [5] worked out at 22%; in the assay on NCI-H460 [6] it was 27%; in the assay on NCI-H460 [7], 18%; with NCI-H460 [8], 79%; in the assay with NCI-H460 [9], 62%; with NCI-H460 [10], 8%. In addition, the Activity was determined as 16% in the assay on NCI-H460 [11], 55% in the assay on NCI-H460 [12] and 12% with NCI-H460 [13].
`COc1cc(/C=C/c2cc(OC)c3ccoc3c2)cc(OC)c1OC` yielded an IC50 in the assay on BMEC of 75000 nM.
On the same count and under the same terms, to `COc1cc(/C=C/c2cc(O)c3cc(-c4ccccc4)sc3c2)cc(OC)c1OC` belongs 38000 nM.
The same measure, in the same setting: the same measure for `COc1cc(/C=C\c2cc(O)c3cc(C)oc3c2)cc(OC)c1OC`: 93 nM.
In the assay on BMEC, `COc1cc(/C=C/c2cc(O)c3cc(C)sc3c2)cc(OC)c1OC` had an IC50 of 840 nM.
